Experimental data published in ChEMBL document CHEMBL1152591, “Design, synthesis and structure-activity relationship of 2-(3',4',5'-trimethoxybenzoyl)-benzo[b]furan derivatives as a novel class of inhibitors of tubulin polymerization” (Bioorg Med Chem, 2009).

Tests used:
[1] = Cytotoxicity against human Molt4/C8 cells after 2 days; conditions: MOLT-4, 48 h
HeLa = experiment: Cytotoxicity against human HeLa cells after 2 days; type: functional, cell-based; conditions: 48 h
L1210 = experiment: Cytotoxicity against mouse L1210 cells after 2 days; type: functional, cell-based; conditions: L1210, 48 h
Procedure, shortened: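 Cells were incubated with the compounds at 37 °C for two days, then counted on a Coulter counter. IC50 is the concentration that inhibits cell proliferation by 50%.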

FM3A = experiment: Cytotoxicity against mouse FM3A0 cells after 2 days; type: functional, cell-based; conditions: 48 h
CCRF-CEM = experiment: Cytotoxicity against human CEM cells after 2 days; type: functional, cell-based; conditions: 48 h
K562 [2] = experiment: Cell cycle arrest in human K562 cells assessed as accumulation at sub-G0/G1 phase at 230 nM after 24 hrs by flow cytometry; type: functional
Procedure, shortened: (§1)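 K562 leukaemia cells were cultured for 24 h with compound at one fixed concentration. DNA content per cell was measured by the standard propidium iodide procedure and flow cytometry. Proportions of cells in the sub-G0–G1 (apoptotic), G0–G1, S and G2–M peaks were compared with an untreated control.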

Bos taurus = species: Bos taurus; experiment: Displacement of [3H]colchicine from bovine tubulin at 5 uM
Procedure, shortened: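 Reaction mixtures held 1 μM bovine brain tubulin, 5 μM [3H]colchicine and 5 μM test compound. Inhibition of radiolabelled colchicine binding to tubulin is expressed as percent inhibition.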

K562 [3] = experiment: Cell cycle arrest in human K562 cells assessed as accumulation at G1 phase at 230 nM after 24 hrs by flow cytometry; type: functional; procedure, shortened: as §1
K562 [4] = experiment: Cell cycle arrest in human K562 cells assessed as accumulation at G2 phase at 230 nM after 24 hrs by flow cytometry; type: functional; procedure, shortened: as §1
[5] = Inhibition of bovine tubulin polymerization; parameters: species or system Bos taurus
Procedure, shortened: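 Purified bovine brain tubulin (10 μM) in glutamate buffer was preincubated with varying compound concentrations at 30 °C, then cooled to 0 °C. GTP was added and the mixture warmed to 30 °C in a recording spectrophotometer. Assembly was followed by turbidity.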

K562 [6] = experiment: Cell cycle arrest in human K562 cells assessed as accumulation at S phase at 230 nM after 24 hrs by flow cytometry; type: functional; procedure, shortened: as §1
K562 [7] = experiment: Cell cycle arrest in human K562 cells assessed as accumulation at G2 phase at 420 nM after 24 hrs by flow cytometry; type: functional
K562 [8] = experiment: Cell cycle arrest in human K562 cells assessed as accumulation at sub-G0/G1 phase at 420 nM after 24 hrs by flow cytometry; type: functional
K562 [9] = experiment: Cell cycle arrest in human K562 cells assessed as accumulation at S phase at 420 nM after 24 hrs by flow cytometry; type: functional
K562 [10] = experiment: Cell cycle arrest in human K562 cells assessed as accumulation at G1 phase at 420 nM after 24 hrs by flow cytometry; type: functional
K562 [11] = experiment: Cell cycle arrest in human K562 cells assessed as accumulation at G2 phase at 980 nM after 24 hrs by flow cytometry; type: functional; procedure, shortened: as §1
K562 [12] = experiment: Cell cycle arrest in human K562 cells assessed as accumulation at S phase at 980 nM after 24 hrs by flow cytometry; type: functional; procedure, shortened: as §1
K562 [13] = experiment: Cell cycle arrest in human K562 cells assessed as accumulation at G1 phase at 980 nM after 24 hrs by flow cytometry; type: functional; procedure, shortened: as §1
K562 [14] = experiment: Cell cycle arrest in human K562 cells assessed as accumulation at sub-G0/G1 phase at 980 nM after 24 hrs by flow cytometry; type: functional; procedure, shortened: as §1
K562 [15] = experiment: Cell cycle arrest in human K562 cells assessed as accumulation at G2 phase at 16 nM after 24 hrs by flow cytometry; type: functional; procedure, shortened: as §1
K562 [16] = experiment: Cell cycle arrest in human K562 cells assessed as accumulation at G1 phase at 16 nM after 24 hrs by flow cytometry; type: functional; procedure, shortened: as §1
K562 [17] = experiment: Cell cycle arrest in human K562 cells assessed as accumulation at sub-G0/G1 phase at 16 nM after 24 hrs by flow cytometry; type: functional; procedure, shortened: as §1
K562 [18] = experiment: Cell cycle arrest in human K562 cells assessed as accumulation at S phase at 16 nM after 24 hrs by flow cytometry; type: functional; procedure, shortened: as §1

COc1ccc2c(N)c(C(=O)c3cc(OC)c(OC)c(OC)c3)oc2c1
IC50 [1]: 140 nM

COc1cc(C(=O)c2cc3cc(Br)ccc3o2)cc(OC)c1OC
IC50 (HeLa): > 10000 nM
IC50 [1]: > 10000 nM
IC50 (L1210): > 10000 nM
IC50 (FM3A): > 10000 nM
IC50 (CCRF-CEM): > 10000 nM

COc1ccc2c3c(oc2c1)C(=O)c1cc(OC)c(OC)c(OC)c1-3
IC50 (HeLa): > 10000 nM
IC50 [1]: > 10000 nM
IC50 (L1210): > 10000 nM
IC50 (FM3A): > 10000 nM
IC50 (CCRF-CEM): > 10000 nM

COc1ccc2oc(C(=O)c3cc(OC)c(OC)c(OC)c3)c(C)c2c1
Activity (K562 [2]): 18.18%
Activity (Bos taurus): 65%
IC50 [1]: 1900 nM
Activity (K562 [3]): 1.44%
IC50 (L1210): 2300 nM
Activity (K562 [4]): 58.18%
IC50 (FM3A): 4400 nM
IC50 [5]: 1200 nM
Activity (K562 [6]): 40.38%
IC50 (CCRF-CEM): 400 nM

COc1cc(C(=O)c2cc3ccc(OC)c(O)c3o2)cc(OC)c1OC
IC50 (HeLa): > 10000 nM
IC50 [1]: > 10000 nM
IC50 (L1210): > 10000 nM
IC50 (FM3A): > 10000 nM
IC50 (CCRF-CEM): > 10000 nM

COc1ccc(/C=C\c2cc(OC)c(OC)c(OC)c2)cc1O
Activity (Bos taurus): 99%

COc1cc(C(=O)c2oc3cccc(OC)c3c2C)cc(OC)c1OC
IC50 (HeLa): 340 nM
Activity (K562 [7]): 50.2%
Activity (Bos taurus): 66%
Activity (K562 [8]): 21.24%
IC50 [1]: 200 nM
IC50 (L1210): 590 nM
Activity (K562 [9]): 42.1%
IC50 (FM3A): 570 nM
Activity (K562 [10]): 7.7%
IC50 [5]: 1800 nM
IC50 (CCRF-CEM): 490 nM

COc1cc2cc(C(=O)c3cc(OC)c(OC)c(OC)c3)oc2cc1OC
IC50 (HeLa): 570 nM
IC50 [1]: 770 nM
IC50 (L1210): 1800 nM
IC50 (FM3A): 1200 nM
IC50 (CCRF-CEM): 1900 nM

COc1cc(C(=O)c2oc3ccccc3c2C)cc(OC)c1OC
IC50 (HeLa): 890 nM
IC50 [1]: 1300 nM
IC50 (L1210): 2100 nM
IC50 (FM3A): 2100 nM
IC50 (CCRF-CEM): 2000 nM

COc1cc(C(=O)c2cc3ccc(O)cc3o2)cc(OC)c1OC
IC50 (HeLa): > 10000 nM
IC50 [1]: > 10000 nM
IC50 (L1210): > 10000 nM
IC50 (FM3A): > 10000 nM
IC50 (CCRF-CEM): > 10000 nM

COc1cc(C(=O)c2cc3cc(C)ccc3o2)cc(OC)c1OC
IC50 (HeLa): > 10 nM
IC50 [1]: 2500 nM
IC50 (L1210): 7100 nM
IC50 (FM3A): 8400 nM
IC50 (CCRF-CEM): 7200 nM

COc1cc(C(=O)c2cc3cc(Cl)ccc3o2)cc(OC)c1OC
IC50 (HeLa): > 10000 nM
IC50 [1]: > 10000 nM
IC50 (L1210): > 10000 nM
IC50 (FM3A): > 10000 nM
IC50 (CCRF-CEM): > 10000 nM

COc1cc(C(=O)c2cc3ccccc3o2)cc(OC)c1OC
IC50 [1]: 8000 nM
IC50 (L1210): > 10000 nM
IC50 (FM3A): > 10000 nM
IC50 (CCRF-CEM): > 10000 nM

COc1cc(C(=O)c2oc3cc(O)ccc3c2C)cc(OC)c1OC
IC50 (HeLa): 260 nM
IC50 [1]: 1300 nM
IC50 (L1210): > 10000 nM
IC50 (FM3A): > 10000 nM
IC50 (CCRF-CEM): 4300 nM

COc1cc(C(=O)c2cc3cccc(OC)c3o2)cc(OC)c1OC
IC50 (HeLa): > 10000 nM
IC50 [1]: 7800 nM
IC50 (L1210): > 10000 nM
IC50 (FM3A): > 10000 nM
IC50 (CCRF-CEM): > 10000 nM

COc1cc(C(=O)c2cc3cccc(O)c3o2)cc(OC)c1OC
IC50 (HeLa): > 10000 nM
IC50 [1]: > 10000 nM
IC50 (L1210): > 10000 nM
IC50 (FM3A): > 10000 nM
IC50 (CCRF-CEM): > 10000 nM

COc1ccc2c(N(C)C)c(C(=O)c3cc(OC)c(OC)c(OC)c3)oc2c1
IC50 [1]: 48 nM

COc1ccc2cc(C(=O)c3cc(OC)c(OC)c(OC)c3)oc2c1
IC50 (HeLa): 110 nM
Activity (K562 [7]): 59.11%
Activity (Bos taurus): 79%
Activity (K562 [8]): 16.36%
IC50 [1]: 59 nM
IC50 (L1210): 90 nM
Activity (K562 [9]): 39.06%
IC50 (FM3A): 100 nM
Activity (K562 [10]): 1.83%
IC50 [5]: 700 nM
IC50 (CCRF-CEM): 70 nM

COc1ccc2cc(C(=S)c3cc(OC)c(OC)c(OC)c3)oc2c1
IC50 (HeLa): 100 nM
IC50 [1]: 100 nM
IC50 (L1210): 180 nM
IC50 (FM3A): 320 nM
IC50 (CCRF-CEM): 220 nM

COc1cc(C(=O)c2oc3c(OC)cccc3c2C)cc(OC)c1OC
IC50 (HeLa): 530 nM
IC50 [1]: 400 nM
IC50 (L1210): 1700 nM
IC50 (FM3A): 1700 nM
IC50 (CCRF-CEM): 2400 nM

COc1ccc2cc(C(O)c3cc(OC)c(OC)c(OC)c3)oc2c1 (stereo unspecified)
IC50 (HeLa): > 10000 nM
IC50 [1]: 3000 nM
IC50 (L1210): > 10000 nM
IC50 (FM3A): 7010 nM
IC50 (CCRF-CEM): > 10000 nM

COc1ccc2oc(C(=O)c3cc(OC)c(OC)c(OC)c3)cc2c1
IC50 (HeLa): > 10000 nM
IC50 [1]: 9400 nM
IC50 (L1210): > 10000 nM
IC50 (FM3A): > 10000 nM
IC50 (CCRF-CEM): > 10000 nM

COc1cc(C(=O)c2cc3c(OC)cccc3o2)cc(OC)c1OC
IC50 (HeLa): 410 nM
Activity (Bos taurus): 76%
IC50 [1]: 360 nM
Activity (K562 [11]): 58.46%
Activity (K562 [12]): 37.4%
Activity (K562 [13]): 4.14%
IC50 (L1210): 410 nM
IC50 (FM3A): 550 nM
IC50 [5]: 1100 nM
Activity (K562 [14]): 20.71%
IC50 (CCRF-CEM): 870 nM

CCOc1ccc2c(C)c(C(=O)c3cc(OC)c(OC)c(OC)c3)oc2c1
IC50 (HeLa): 6.3 nM
Activity (K562 [15]): 70.99%
Activity (Bos taurus): 96%
IC50 [1]: 1.2 nM
Activity (K562 [16]): 3.67%
Activity (K562 [17]): 13.24%
IC50 (L1210): 2 nM
Activity (K562 [18]): 25.34%
IC50 (FM3A): 2.8 nM
IC50 [5]: 430 nM
IC50 (CCRF-CEM): 2.8 nM

COc1cc(C(=O)c2cc3cc(O)ccc3o2)cc(OC)c1OC
IC50 (HeLa): > 10000 nM
IC50 [1]: > 10000 nM
IC50 (L1210): > 10000 nM
IC50 (FM3A): > 10000 nM
IC50 (CCRF-CEM): > 10000 nM

COc1ccc2cc(C(OC)c3cc(OC)c(OC)c(OC)c3)oc2c1 (stereo unspecified)
IC50 (HeLa): 4400 nM
IC50 [1]: > 10000 nM
IC50 (L1210): > 10000 nM
IC50 (FM3A): > 10000 nM
IC50 (CCRF-CEM): > 10000 nM

COc1ccc2cc(Cc3cc(OC)c(OC)c(OC)c3)oc2c1
IC50 (HeLa): 680 nM
IC50 [1]: 770 nM
IC50 (L1210): 2300 nM
IC50 (FM3A): 2600 nM
IC50 (CCRF-CEM): 1500 nM

COc1cc(C(=O)c2cc3cc(OC)c(OC)c(OC)c3o2)cc(OC)c1OC
IC50 (HeLa): > 10000 nM
IC50 [1]: > 10000 nM
IC50 (L1210): > 10000 nM
IC50 (FM3A): > 10000 nM
IC50 (CCRF-CEM): > 10000 nM
